Measurements published in ChEMBL document CHEMBL1139003, “Novel endotoxin-sequestering compounds with terephthalaldehyde-bis-guanylhydrazone scaffolds” (Bioorg Med Chem Lett, 2006).

How the values were obtained:
J774.A1 = test: Inhibition of LPS-induced production of nitric oxide in murine J774.A1 cells; assay type: functional, cell-based, Mus musculus
Summary of the method: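 Murine J774 cells grown in medium containing fetal bovine serum are stimulated with LPS. Nitric oxide production is read as nitrite. IC50 is the concentration giving 50% inhibition of NO.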

Lipopolysaccharide (LPS) = test: Binding affinity to lipid A moiety of LPS present in Gram negative bacteria by fluorescent probe method; assay type: functional
Summary of the method: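 Homogeneous, automated fluorescence displacement assay run in aqueous buffer. A fluorescent probe is bound to LPS and test ligand displaces it. ED50 is the ligand concentration that displaces 50% of the bound probe and is taken as relative binding affinity.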

Mus musculus [1] = species on record: Mus musculus; test: Decrease in lethality in D-galactosamine-sensitized mice challenged with LPS at 200 ng/mouse
Mus musculus [2] = species on record: Mus musculus; test: Decrease in lethality in D-galactosamine-sensitized mice challenged with LPS at 200 ng/mouse; assay type: functional, organism-based
Summary of the method: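 Mice primed with D-galactosamine receive graded doses of test compound and are challenged with a supralethal LPS dose of 200 ng/mouse. The endpoint is lethality.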

Molecule | IC50 (J774.A1; Mus musculus, J774.A1) | ED50 (Lipopolysaccharide (LPS)) | IC50 (J774.A1; j774.a1) | Activity (Mus musculus [1]) | Activity (Mus musculus [2])
CCCCCCOc1c(/C=N/N=C(N)N)ccc(/C=N/NC(=N)N)c1OCCCCCC | 4.67 µM | 13.2 µM | – | – | –
N=C(N)N/N=C/c1ccc(/C=N/NC(=N)N)c(O)c1O | 26.4 µM | 43.7 µM | – | – | –
CCCCCCCCOc1c(/C=N/N=C(N)N)ccc(/C=N/N=C(N)N)c1OCCCCCCCC | 3.45 µM | 39.5 µM | – | Dose-dependent effect | Dose-dependent effect
CCCCOc1c(/C=N/N=C(N)N)ccc(/C=N/NC(=N)N)c1OCCCC | 4.15 µM | 9.44 µM | – | – | –
N=C(N)N/N=C/c1ccc(/C=N/NC(=N)N)cc1 | 24.4 µM | 34.6 µM | – | – | –
CCCCCCCCCCCCCCOc1c(/C=N/N=C(N)N)ccc(/C=N/N=C(N)N)c1OCCCCCCCCCCCCCC | 14.9 µM | > 500 µM | – | – | –
CCCCCOc1c(/C=N/N=C(N)N)ccc(/C=N/N=C(N)N)c1OCCCCC | 3.54 µM | 7.82 µM | – | – | –

Continued, in another order:

IC50 (J774.A1; Mus musculus, J774.A1) | ED50 (Lipopolysaccharide (LPS)) | IC50 (J774.A1; j774.a1) | Molecule | Activity (Mus musculus [1]) | Activity (Mus musculus [2])
8.38 µM | 12.7 µM | – | CCCOc1c(/C=N/N=C(N)N)ccc(/C=N/N=C(N)N)c1OCCC | – | –
28 µM | 42.3 µM | – | COc1c(/C=N/N=C(N)N)ccc(/C=N/NC(=N)N)c1OC | – | –
4.56 µM | 22.8 µM | – | CCOc1c(/C=N/N=C(N)N)ccc(/C=N/N=C(N)N)c1OCC | – | –
– | 1.67 µM | – | POLYMYXIN B [listing 1 of 2 here] | – | –
– | – | 0.98 µM | POLYMYXIN B [listing 2 of 2 here] | – | –
9.64 µM | 29.9 µM | – | C=CCOc1c(/C=N/NC(=N)N)ccc(/C=N/NC(=N)N)c1OCC=C | – | –
